A word on the pIC50: it is the IC50 on a negative log10 scale, so that one unit is a factor of ten.

pIC50: −log10 of the molar value.

Experiment [1] can be described thus: Cytotoxicity against human ARPE19 cells assessed as inhibition of cell growth after 96 hrs by alamar blue assay. The format is cell-based. Conditions: ARPE-19, 96 h. Summed up: (§1)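 HT-29 and ARPE-19 cells exposed for 96 h. ARPE-19 seeded at 5 10^3 cells/well for this period. Sterol stocks in DMSO. Viability by Alamar Blue. IC50 is the concentration inhibiting 50% of cellular growth, mean of at least three separate experiments.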
On the technique in general: The colour change of resazurin is a common sign of viable cells or microbes.

Experiment [2] deals with HT-29. Briefly: Cytotoxicity against human HT-29 cells assessed as cell viability after 48 hrs by alamar blue assay. The format is functional, cell-based. The note with it: HT-29, 48 h. Summed up: (§2)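 Alamar Blue viability assay on the human cell line named (origins given: HT-29 colorectal adenocarcinoma, HepG2 hepatocellular carcinoma, LAMA-84 myeloid leukemia, A549 lung adenocarcinoma, PC3 prostate metastasis, MCF-7 breast adenocarcinoma, ARPE-19 retinal pigment epithelium, BJ skin fibroblast). Exposure was 48 h. Sterol stocks were made in DMSO. IC50 is the concentration inhibiting 50% of cellular growth, given as the mean of at least three separate experiments.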

Experiment [3] in a line: Cytotoxicity against human ARPE19 cells assessed as cell viability after 48 hrs by alamar blue assay. In kind it is cell-based, ARPE-19. The note with it: Homo sapiens, ARPE-19, 48 h. Summed up: as §2
Experiment [4] has as its system HT-29. In words: Selectivity index, ratio of IC50 for human ARPE19 cells to IC50 for human HT-29 cells. The format is functional.
Experiment [5] has as its system HT-29. Briefly: Cytotoxicity against human HT-29 cells assessed as inhibition of cell growth after 96 hrs by alamar blue assay. In kind it is functional, cell-based. The note with it: HT-29, 96 h. The procedure, abridged: as §1

Consider `CC(=O)O[C@H]1CC[C@]2(C)[C@H]3CC[C@]4(C)[C@@H]([C@H](C)CCCC(C)C)CC[C@H]4[C@@H]3CC[C@@]2(O)[C@H]1O`, for which the negative-log IC50 (pIC50) in experiment [1] is 4.66; with HT-29 [2], 4.73; in experiment [3], 4.49; with HT-29 [5] it was 4.75. The “Ratio IC50” value with HT-29 [4] was 1.75.

These data come from ChEMBL document CHEMBL1821637, “Selective cytotoxicity of oxysterols through structural modulation on rings A and B. Synthesis, in vitro evaluation, and SAR” (J Med Chem, 2011).
